Assay results as given in ChEMBL document CHEMBL1124270, “Quinolone antibacterial agents. Synthesis and structure-activity relationships of 8-substituted quinoline-3-carboxylic acids and 1,8-naphthyridine-3-carboxylic acids” (1988).
In brackets after ≈: the same amount, converted by molar mass.

Legend:
Format in all cases: functional
[1] = test system: Pseudomonas aeruginosa; experiment: Minimum inhibitory concentration against Pseudomonas aeruginosa UI-18 in vitro.
[2] = test system: Mus musculus; experiment: In vivo potency against Escherichia coli vogel using mouse protection assay when given perorally; conditions: po, read-out: PD50
[3] = test system: Staphylococcus aureus; experiment: Minimum inhibitory concentration against Staphylococcus aureus UC-76 in vitro.
[4] = test system: Streptococcus pyogenes; experiment: Minimum inhibitory concentration against Streptococcus pyogenes C203 in vitro.
[5] = test system: Klebsiella pneumoniae; experiment: Minimum inhibitory concentration against Klebsiella pneumoniae MGH-2 in vitro.
[6] = test system: Mus musculus; experiment: In vivo potency against Escherichia coli vogel using mouse protection assay when given subcutaneously; conditions: sc, read-out: PD50
[7] = test system: Providencia rettgeri; experiment: Minimum inhibitory concentration against Providencia rettgeri H1771 in vitro.
[8] = test system: Enterobacter cloacae; experiment: Minimum inhibitory concentration against Enterobacter cloacae HA 2646 in vitro.
[9] = test system: Enterococcus faecalis; experiment: Minimum inhibitory concentration against Streptococcus faecalis MGH-2 in vitro.
[10] = test system: Staphylococcus aureus; experiment: Minimum inhibitory concentration against Staphylococcus aureus H228 in vitro.
[11] = test system: Streptococcus pneumoniae; experiment: Minimum inhibitory concentration against Streptococcus pneumoniae SV-1 in vitro.
[12] = test system: Escherichia coli; experiment: Minimum inhibitory concentration against Escherichia coli H560 in vitro.
[13] = test system: Escherichia coli; experiment: Minimum concentration needed to produce linear DNA at an intensity relative to oxolinic at 10 ug/mL in Escherichia coli H560 in vitro.
Outline: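 DNA gyrase cleavage test, run as previously described: end point is the lowest drug level (µg/mL) that yields linear DNA at a band intensity matching oxolinic acid at 10 µg/mL. Values come from duplicate or triplicate experiments and are stated as accurate to ±50%.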

[14] = test system: Escherichia coli; experiment: Minimum inhibitory concentration against Escherichia coli vogel in vitro.
[15] = test system: Staphylococcus aureus; experiment: In vivo potency against Staphylococcus aureus using mouse protection assay following s.c. administration.; conditions: sc, read-out: PD50
[16] = test system: Staphylococcus aureus; experiment: In vivo potency against Staphylococcus aureus using mouse protection assay following p.o. administration.; conditions: po, read-out: PD50

Compound	MIC [1] [µg/mL]	ED50 [2] [mg/kg]	MIC [3] [µg/mL]	MIC [4] [µg/mL]	MIC [5] [µg/mL]	ED50 [6] [mg/kg]	MIC [7] [µg/mL]	MIC [8] [µg/mL]	MIC [9] [µg/mL]	MIC [10] [µg/mL]	MIC [11] [µg/mL]	MIC [12] [µg/mL]	DNA cleavage conc (gyrase) [13] [µg/mL]	MIC [14] [µg/mL]	ED50 [15] [mg/kg]	ED50 [16] [mg/kg]
CC1COc2c(N3CCC(N)C3)c(F)cc3c(=O)c(C(=O)O)cn1c23.Cl (centres undefined)	0.4	25	0.1	0.2	0.4	2	0.8	0.4	1.6	1.6	0.8	0.2	0.75	0.4	–	–
CNCC1CCN(c2c(F)cc3c(=O)c(C(=O)O)cn(C4CC4)c3c2N)C1.Cl (centres undefined)	6.3	–	0.2	0.4	3.1	–	6.3	3.1	1.6	1.6	1.6	1.6	5	0.8	–	–
CCNCC1CCN(c2cc3c(cc2F)c(=O)c(C(=O)O)cn3C2CC2)C1.Cl (centres undefined)	1.6	35	0.013	0.05	0.2	–	0.8	0.4	0.2	0.4	0.2	0.05	1	0.2	–	–
NCC1CCN(c2cc3c(cc2F)c(=O)c(C(=O)O)cn3C2CC2)C1 (centres undefined)	0.8 (≈ 2.32 µM)	> 100	0.006 (≈ 0.0174 µM)	0.025 (≈ 0.0724 µM)	0.05 (≈ 0.145 µM)	2	0.2 (≈ 0.579 µM)	0.05 (≈ 0.145 µM)	0.025 (≈ 0.0724 µM)	0.025 (≈ 0.0724 µM)	0.003 (≈ 0.00869 µM)	0.006 (≈ 0.0174 µM)	0.5	0.05 (≈ 0.145 µM)	–	–
Cl.Nc1c(N2CCC(N)C2)c(F)cc2c(=O)c(C(=O)O)cn(C3CC3)c12 (centres undefined)	1.6	50	0.4	3.1	0.4	6	0.8	0.2	3.1	3.1	3.1	0.1	18	0.4	–	–
CCNCC1CCN(c2c(F)cc3c(=O)c(C(=O)O)cn4c3c2OCC4C)C1 (centres undefined)	0.8 (≈ 2.05 µM)	> 100	0.025 (≈ 0.0642 µM)	0.05 (≈ 0.128 µM)	0.4 (≈ 1.03 µM)	11	0.8 (≈ 2.05 µM)	0.2 (≈ 0.514 µM)	0.1 (≈ 0.257 µM)	0.2 (≈ 0.514 µM)	0.05 (≈ 0.128 µM)	0.05 (≈ 0.128 µM)	0.5	0.1 (≈ 0.257 µM)	–	–
O=C(O)c1cn(C2CC2)c2nc(N3CCNCC3)c(F)cc2c1=O	0.2 (≈ 0.602 µM)	0.7	0.4 (≈ 1.2 µM)	1.6 (≈ 4.81 µM)	0.1 (≈ 0.301 µM)	0.4	0.2 (≈ 0.602 µM)	0.1 (≈ 0.301 µM)	1.6 (≈ 4.81 µM)	1.6 (≈ 4.81 µM)	1.6 (≈ 4.81 µM)	0.05 (≈ 0.15 µM)	1	0.05 (≈ 0.15 µM)	6	14
CC1COc2c(N3CCC(CN)C3)c(F)cc3c(=O)c(C(=O)O)cn1c23 (centres undefined)	1.6 (≈ 4.43 µM)	> 100	0.05 (≈ 0.138 µM)	0.025 (≈ 0.0692 µM)	0.4 (≈ 1.11 µM)	–	0.8 (≈ 2.21 µM)	0.2 (≈ 0.553 µM)	0.1 (≈ 0.277 µM)	0.2 (≈ 0.553 µM)	0.025 (≈ 0.0692 µM)	0.05 (≈ 0.138 µM)	0.5	0.2 (≈ 0.553 µM)	–	–
CC(C)NCC1CCN(c2cc3c(cc2F)c(=O)c(C(=O)O)cn3C2CC2)C1.Cl (centres undefined)	3.1	25	0.025	0.05	0.2	4	0.8	0.1	0.1	0.2	0.025	0.05	–	0.1	–	–
CNCC1CCN(c2cc3c(cc2F)c(=O)c(C(=O)O)cn3C2CC2)C1 (centres undefined)	0.8 (≈ 2.23 µM)	35	0.025 (≈ 0.0696 µM)	0.05 (≈ 0.139 µM)	0.2 (≈ 0.556 µM)	–	0.4 (≈ 1.11 µM)	0.2 (≈ 0.556 µM)	0.1 (≈ 0.278 µM)	0.2 (≈ 0.556 µM)	0.05 (≈ 0.139 µM)	0.1 (≈ 0.278 µM)	0.5	0.1 (≈ 0.278 µM)	–	–
CC1COc2c(N3CCC(CN(C)C)C3)c(F)cc3c(=O)c(C(=O)O)cn1c23.Cl (centres undefined)	3.1	–	0.05	0.05	0.4	–	0.8	0.4	0.4	0.2	0.05	0.2	1	0.2	–	–
CNCC1CCN(c2c(F)cc3c(=O)c(C(=O)O)cn4c3c2OCC4C)C1 (centres undefined)	1.6 (≈ 4.26 µM)	–	0.025 (≈ 0.0666 µM)	0.05 (≈ 0.133 µM)	0.4 (≈ 1.07 µM)	–	3.1 (≈ 8.26 µM)	0.4 (≈ 1.07 µM)	0.1 (≈ 0.266 µM)	0.4 (≈ 1.07 µM)	0.1 (≈ 0.266 µM)	0.2 (≈ 0.533 µM)	1	0.2 (≈ 0.533 µM)	–	–
O=C(O)c1cn(C2CC2)c2c(Cl)c(N3CCNCC3)c(F)cc2c1=O	0.4 (≈ 1.09 µM)	0.8	0.05 (≈ 0.137 µM)	0.2 (≈ 0.547 µM)	0.05 (≈ 0.137 µM)	0.4	0.1 (≈ 0.273 µM)	0.025 (≈ 0.0683 µM)	0.4 (≈ 1.09 µM)	0.1 (≈ 0.273 µM)	0.1 (≈ 0.273 µM)	0.025 (≈ 0.0683 µM)	0.5	0.025 (≈ 0.0683 µM)	–	–
Cl.NC1CCN(c2c(F)cc3c(=O)c(C(=O)O)cn(C4CC4)c3c2[N+](=O)[O-])C1 (centres undefined)	1.6	30	0.2	1.6	0.4	9	0.8	0.2	1.6	0.8	1.6	0.4	–	0.2	–	–
CN(C)CC1CCN(c2c(F)cc3c(=O)c(C(=O)O)cn(C4CC4)c3c2N)C1.Cl (centres undefined)	3.1	9	0.1	0.4	0.8	4	0.8	0.2	0.4	0.2	0.4	0.4	5	0.4	81	100
Nc1c(N2CCNCC2)c(F)cc2c(=O)c(C(=O)O)cn(C3CC3)c12	0.8 (≈ 2.31 µM)	58	0.8 (≈ 2.31 µM)	6.3 (≈ 18.2 µM)	0.8 (≈ 2.31 µM)	2	0.4 (≈ 1.15 µM)	0.4 (≈ 1.15 µM)	12.5 (≈ 36.1 µM)	6.3 (≈ 18.2 µM)	12.5 (≈ 36.1 µM)	0.2 (≈ 0.577 µM)	2.5	0.4 (≈ 1.15 µM)	–	–
CC(C)NCC1CCN(c2c(F)cc3c(=O)c(C(=O)O)cn4c3c2OCC4C)C1 (centres undefined)	0.2 (≈ 0.496 µM)	8	0.4 (≈ 0.991 µM)	0.2 (≈ 0.496 µM)	0.8 (≈ 1.98 µM)	2	3.1 (≈ 7.68 µM)	0.4 (≈ 0.991 µM)	0.05 (≈ 0.124 µM)	0.05 (≈ 0.124 µM)	0.05 (≈ 0.124 µM)	0.4 (≈ 0.991 µM)	–	0.2 (≈ 0.496 µM)	–	–
CCNCC1CCN(c2c(F)cc3c(=O)c(C(=O)O)cn(C4CC4)c3c2N)C1.Cl.Cl (centres undefined)	3.1	–	0.05	0.2	0.8	–	1.6	0.4	0.2	0.8	0.4	0.8	2.5	0.4	–	–
CC(C)NCC1CCN(c2nc3c(cc2F)c(=O)c(C(=O)O)cn3C2CC2)C1 (centres undefined)	0.8 (≈ 2.06 µM)	8	0.1 (≈ 0.257 µM)	0.2 (≈ 0.515 µM)	0.4 (≈ 1.03 µM)	2	1.6 (≈ 4.12 µM)	0.2 (≈ 0.515 µM)	0.2 (≈ 0.515 µM)	0.2 (≈ 0.515 µM)	0.2 (≈ 0.515 µM)	0.1 (≈ 0.257 µM)	2.5	0.2 (≈ 0.515 µM)	16	35
Cl.O=C(O)c1cn(C2CC2)c2c([N+](=O)[O-])c(N3CCNCC3)c(F)cc2c1=O	1.6	10	0.4	12.5	0.8	3	3.1	0.2	6.3	1.6	12.5	0.4	–	0.2	–	–
CCNCC1CCN(c2c(F)cc3c(=O)c(C(=O)O)cn(C4CC4)c3c2[N+](=O)[O-])C1.Cl (centres undefined)	6.3	–	0.1	0.2	0.8	–	1.6	0.4	0.4	0.4	0.1	0.4	–	0.4	–	–
CCNCC1CCN(c2c(F)cc3c(=O)c(C(=O)O)cn(C4CC4)c3c2Cl)C1 (centres undefined)	0.8 (≈ 1.96 µM)	–	0.003 (≈ 0.00736 µM)	0.006 (≈ 0.0147 µM)	0.1 (≈ 0.245 µM)	–	0.2 (≈ 0.49 µM)	0.05 (≈ 0.123 µM)	0.013 (≈ 0.0319 µM)	0.013 (≈ 0.0319 µM)	0.003 (≈ 0.00736 µM)	0.025 (≈ 0.0613 µM)	0.1	0.05 (≈ 0.123 µM)	–	–
